Converted amounts (≈) assume the structure as drawn. The source made the active and inactive calls. No cut-off for these calls is given here.
Key:
Staphylococcus aureus [1] = test: Antimicrobial activity against […] Staphylococcus aureus SA1199B after 18 hrs by MTT based broth dilution assay; assay type: functional
Procedure, shortened: (§1)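 Strains grown 24 h at 37 °C on nutrient agar. Inoculum of 5 × 10^5 CFU set in 0.9% saline against a 0.5 McFarland standard. Compounds serially diluted 0.5–256 μg/mL in Mueller–Hinton broth, inoculated and incubated 18 h at 37 °C; DMSO control; norfloxacin positive control. MTT (5 mg/mL methanolic) added for 20 min; MIC is the lowest concentration with no growth (no yellow-to-blue change); at least three independent determinations.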

Staphylococcus aureus [2] = test: Antimicrobial activity against […] Staphylococcus aureus ATCC 25923 after 18 hrs by MTT based broth dilution assay; assay type: functional; details: ATCC 25923, 18 h; procedure, shortened: as §1
Staphylococcus aureus [3] = test: Antimicrobial activity against methicillin-resistant Staphylococcus aureus EMRSA-15 after 18 hrs by MTT based broth dilution assay; assay type: functional; details: EMRSA-15, 18 h; procedure, shortened: as §1
Staphylococcus aureus [4] = test: Antimicrobial activity against tetracycline/methicillin-resistant Staphylococcus aureus XU212 after 18 hrs by MTT based broth dilution assay; assay type: functional; details: XU212, 18 h; procedure, shortened: as §1
Enterococcus faecalis [5] = test: Antimicrobial activity against Enterococcus faecalis FF11 at 40 ug/disk after 2 days by disc diffusion method; assay type: functional, organism-based
Procedure, shortened: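 Bacterial suspension (1 × 10^5 CFU/mL) spread on Mueller–Hinton agar. Paper disks (8 mm) carried 40 μL of a 1000 μg/mL acetone solution, dried, and were placed on the plate. Incubated 2 days at 37 °C; halo diameter measured; mean ± standard error of three replications; azithromycin positive control.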

Pyricularia oryzae = test: Antimicrobial activity against Magnaporthe oryzae Triticum pathotype at 40 ug/disk after 5 days by disc diffusion method; assay type: functional, organism-based
Procedure, shortened: (§2)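 Fungi pre-grown on 10% V8 agar at 25 °C in the dark. A 4 mm mycelial agar block was centred on a 9 cm PDA plate. Paper disks (8 mm) carried 40 μL of a 1000 μg/mL acetone stock, dried, and were set 4 mm from the block. Plates incubated 5 days at 25 °C in the dark; inhibition zone measured in mm; triplicate.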

[6] = tested on: Colletotrichum gloeosporioides; test: Antimicrobial activity against Colletotrichum gloeosporioides at 40 ug/disk after 5 days by disc diffusion method; assay type: functional, organism-based; procedure, shortened: as §2
PC-3 = test: Cytotoxicity against human PC3 cells at 100 uM after 72 hrs by SRB assay; assay type: functional, cell-based
Procedure, shortened: (§3)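 SRB assay. Cells kept in DMEM with 10% FBS and 1% penicillin–streptomycin at 37 °C, 5% CO2. Seeded at 5 × 10^4 cells/mL, adapted overnight, then exposed to compounds for 72 h. Cells fixed with 10% TCA (30 min, 4 °C), stained with SRB for 30 min, washed with 1% acetic acid, OD read at 540 nm. Paclitaxel positive control; 0.05% DMSO negative control; triplicate.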

HepG2 = test: Cytotoxicity against human HepG2 cells at 100 uM after 72 hrs by SRB assay; assay type: functional, cell-based; procedure, shortened: as §3
Enterococcus faecalis [7] = test: Antimicrobial activity against Enterococcus faecalis F1B1 assessed as zone of inhibition at 40 ug/disk after 2 days by disc diffusion method; assay type: functional; details: F1B1, 48 h, read-out: DIZ
Procedure, shortened: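 Disk diffusion on Mueller-Hinton agar spread with bacterial suspension (1 × 10^5 CFU/mL). 40 μL of a 1000 μg/mL acetone solution loaded on an 8 mm paper disk and dried before placement. Incubated 2 days at 37 °C, then diameter of the bacteria-free halo measured. Mean ± standard error of three replicates; azithromycin positive control.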

CCn1cc(C(=O)O)c(=O)c2cc(F)c(N3CCNCC3)cc21 [NORFLOXACIN]
MIC (Staphylococcus aureus [1]): 64 mg/L (≈ 200 µM)
MIC (Staphylococcus aureus [2]): 32 mg/L (≈ 100 µM)
MIC (Staphylococcus aureus [3]): 32 mg/L (≈ 100 µM)
MIC (Staphylococcus aureus [4]): 32 mg/L (≈ 100 µM)

CC1=CC[C@]2([C@H]3[C@H](C)COC(=O)[C@H]3O[C@@]2(C)O)[C@@H](O)[C@H]1O
MIC (Staphylococcus aureus [1]): 64 mg/L (≈ 215 µM)
Activity (Enterococcus faecalis [5]): inactive
MIC (Staphylococcus aureus [2]): 32 mg/L (≈ 107 µM)
MIC (Staphylococcus aureus [3]): 64 mg/L (≈ 215 µM)
Activity (Pyricularia oryzae): inactive
Activity [6]: inactive
Activity (PC-3): inactive
Activity (HepG2): inactive

CC(=O)O[C@@H]1[C@@H](OC(C)=O)C(C)=CC[C@]12[C@H]1[C@H](C)COC(=O)[C@H]1O[C@@]2(C)O
MIC (Staphylococcus aureus [1]): 64 mg/L (≈ 167 µM)
Activity (Enterococcus faecalis [5]): inactive
Activity (Pyricularia oryzae): inactive
Activity [6]: inactive
Activity (PC-3): inactive
MIC (Staphylococcus aureus [4]): 64 mg/L (≈ 167 µM)
zone of inhibition at 40 µg/disc (Enterococcus faecalis [7]): 5.5 mm
Activity (HepG2): inactive

C[C@@H]1COC(=O)[C@H]2O[C@@](C)(O)[C@@]3(CC=C(CO)C(=O)[C@H]3O)[C@@H]12
MIC (Staphylococcus aureus [1]): 128 mg/L (≈ 410 µM)
Activity (Enterococcus faecalis [5]): inactive
MIC (Staphylococcus aureus [2]): 64 mg/L (≈ 205 µM)
MIC (Staphylococcus aureus [3]): 128 mg/L (≈ 410 µM)
Activity (Pyricularia oryzae): inactive
Activity [6]: inactive
Activity (PC-3): inactive
MIC (Staphylococcus aureus [4]): 64 mg/L (≈ 205 µM)
Activity (HepG2): inactive

CC1C(=O)[C@@H](O)[C@@]23C[C@H]1O[C@]2(O)O[C@@H]1C(=O)OC[C@@H](C)[C@@H]13 (some centres undefined)
MIC (Staphylococcus aureus [1]): 128 mg/L (≈ 429 µM)
Activity (Enterococcus faecalis [5]): inactive
MIC (Staphylococcus aureus [2]): 64 mg/L (≈ 215 µM)
MIC (Staphylococcus aureus [3]): 64 mg/L (≈ 215 µM)
Activity (Pyricularia oryzae): inactive
Activity [6]: inactive
Activity (PC-3): inactive
MIC (Staphylococcus aureus [4]): 64 mg/L (≈ 215 µM)
Activity (HepG2): inactive

CC(=O)O[C@@H]1C(=O)OC[C@@H](C)[C@@H]1c1ccc(C)c(O)c1O
MIC (Staphylococcus aureus [1]): 128 mg/L (≈ 435 µM)
Activity (Enterococcus faecalis [5]): inactive
MIC (Staphylococcus aureus [3]): 64 mg/L (≈ 217 µM)
Activity (Pyricularia oryzae): inactive
Activity [6]: inactive
Activity (PC-3): inactive
MIC (Staphylococcus aureus [4]): 64 mg/L (≈ 217 µM)
zone of inhibition at 40 µg/disc (Enterococcus faecalis [7]): 9.5 mm
Activity (HepG2): inactive

CC1=CC[C@]2([C@H]3[C@H](C)COC(=O)[C@H]3O[C@@]2(C)O)[C@H](O)C1=O
MIC (Staphylococcus aureus [1]): 64 mg/L (≈ 216 µM)
Activity (Enterococcus faecalis [5]): inactive
MIC (Staphylococcus aureus [2]): 32 mg/L (≈ 108 µM)
MIC (Staphylococcus aureus [3]): 64 mg/L (≈ 216 µM)
Activity (Pyricularia oryzae): inactive
Activity [6]: inactive
Activity (PC-3): inactive
zone of inhibition at 40 µg/disc (Enterococcus faecalis [7]): 7.1 mm
Activity (HepG2): inactive

CC(=O)O[C@@H]1[C@@H](O)C(C)=CC[C@]12[C@H]1[C@H](C)COC(=O)[C@H]1O[C@@]2(C)O
MIC (Staphylococcus aureus [1]): 16 mg/L (≈ 47 µM)
Activity (Enterococcus faecalis [5]): inactive
MIC (Staphylococcus aureus [2]): 16 mg/L (≈ 47 µM)
MIC (Staphylococcus aureus [3]): 32 mg/L (≈ 94 µM)
Activity (Pyricularia oryzae): inactive
Activity [6]: inactive
Activity (PC-3): inactive
MIC (Staphylococcus aureus [4]): 32 mg/L (≈ 94 µM)
Activity (HepG2): inactive

COCC1=CC[C@]2([C@H]3[C@H](C)COC(=O)[C@H]3O[C@@]2(C)OC)[C@H](O)C1=O
MIC (Staphylococcus aureus [1]): 256 mg/L (≈ 752 µM)
Activity (Enterococcus faecalis [5]): inactive
MIC (Staphylococcus aureus [2]): 128 mg/L (≈ 376 µM)
MIC (Staphylococcus aureus [3]): 256 mg/L (≈ 752 µM)
Activity (Pyricularia oryzae): inactive
Activity [6]: inactive
Activity (PC-3): inactive
MIC (Staphylococcus aureus [4]): 128 mg/L (≈ 376 µM)
zone of inhibition at 40 µg/disc (Enterococcus faecalis [7]): 5.5 mm
Activity (HepG2): inactive

Cc1ccc([C@H]2[C@H](C)COC(=O)[C@H]2O)c(O)c1O
MIC (Staphylococcus aureus [1]): 128 mg/L (≈ 507 µM)
Activity (Enterococcus faecalis [5]): inactive
MIC (Staphylococcus aureus [2]): 64 mg/L (≈ 254 µM)
MIC (Staphylococcus aureus [3]): 128 mg/L (≈ 507 µM)
Activity (Pyricularia oryzae): inactive
Activity [6]: inactive
Activity (PC-3): inactive
MIC (Staphylococcus aureus [4]): 128 mg/L (≈ 507 µM)
zone of inhibition at 40 µg/disc (Enterococcus faecalis [7]): 5.6 mm
Activity (HepG2): inactive

COCC1=CC[C@]2([C@H]3[C@H](C)COC(=O)[C@H]3O[C@@]2(C)O)[C@H](O)C1=O
MIC (Staphylococcus aureus [1]): 64 mg/L (≈ 196 µM)
Activity (Enterococcus faecalis [5]): inactive
MIC (Staphylococcus aureus [2]): 64 mg/L (≈ 196 µM)
MIC (Staphylococcus aureus [3]): 128 mg/L (≈ 392 µM)
Activity (Pyricularia oryzae): inactive
Activity [6]: inactive
Activity (PC-3): inactive
MIC (Staphylococcus aureus [4]): 128 mg/L (≈ 392 µM)
Activity (HepG2): inactive
